Results reported in ChEMBL document CHEMBL1153546, “Pharmacokinetics of telbivudine in subjects with various degrees of renal impairment” (Antimicrob Agents Chemother, 2007).

How the values were obtained:
[1] = Mean cumulative urine excretion level in patient with mild renal impairment at 600 mg, po administered as single dose; type: ADME, organism-based; conditions: human, read-out: Activity
In short: (§1)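 Urine collected at –2 to 0 h predose and at 0–4, 4–8, 8–12, 12–24 and 24–48 h after a single oral dose. Unchanged telbivudine measured by validated HPLC-MS/MS (LLOQ 30 ng/ml, calibration 30–5,000 ng/ml), and amounts were summed cumulatively.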

[2] = AUC (0 to t) in patient with severe renal impairment at 200 mg, po administered as single dose; type: ADME, organism-based; conditions: human, plasma
In short: (§2)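 Single oral telbivudine dose. Heparinized blood was drawn predose and up to 48 h postdose, with extra paired dialyzer samples for predialysis dosing. Plasma was stored at –20°C and assayed by validated HPLC-MS/MS (LLOQ 10 ng/ml, range 10–5,000 ng/ml). Noncompartmental analysis: AUC0-t by linear trapezoidal rule to last measurable concentration; AUC0-∞ = AUC0-t + Ct/kel.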

[3] = Tmax in patient with end-stage renal disease at 200 mg, po administered as two single doses within 2 hrs of after completion of dialysis separated by 1 week washout period; type: ADME, organism-based; conditions: human, in vivo
In short: (§3)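 Single oral dose. Plasma was frozen at –20°C. Assay by validated HPLC-MS/MS (LLOQ 10 ng/ml, calibration 10–5,000 ng/ml, m/z 243.0→127.1). Tmax was read directly from the concentration-time data, with noncompartmental analysis.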

[4] = Initial decline half life in patient with end-stage renal disease at 200 mg, po administered as two single doses within 2 hrs of after completion of dialysis separated by 1 week washout period; type: ADME, organism-based; conditions: human, in vivo, read-out: alphat1/2 (converted)
In short: (§4)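 Half-lives came from noncompartmental analysis of plasma LC-MS/MS concentrations over 48 h after a single oral dose. Terminal and initial-decline t1/2 were calculated as 0.693/k, with each rate constant derived by stripping and linear regression.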

[5] = Initial decline half life in patient with severe renal impairment at 200 mg, po administered as single dose; type: ADME, organism-based; conditions: human, in vivo, read-out: alphat1/2 (converted); in short: as §4
[6] = Renal clearance in human with normal renal function at 600 mg, po administered as single dose; type: ADME, organism-based, Kidney; conditions: in vivo, read-out: CL_renal (converted)
In short: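 Renal clearance = Au0-t/AUC0-t, where Au0-t is the cumulative unchanged drug in urine collected over 0–48 h. Plasma and urine were assayed by validated HPLC-MS/MS after a single oral dose.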

[7] = Elimination half life in patient with mild renal impairment at 600 mg, po administered as single dose; type: ADME, organism-based; conditions: human, in vivo, read-out: beta t1/2 (converted); in short: as §4
[8] = Plasma clearance in patient with moderate renal impairment at 400 mg, po administered as single dose; type: ADME, organism-based; conditions: human
In short: (§5)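 Apparent total oral plasma clearance (CL/F) = dose/AUC0-∞. AUC was obtained noncompartmentally from plasma LC-MS/MS concentrations sampled up to 48 h after a single oral dose.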

[9] = Cmax in human with normal renal function at 600 mg, po administered as single dose; type: ADME, organism-based; set-up: dose 600 mg, route oral; conditions: in vivo
In short: (§6)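 Plasma telbivudine after one oral dose, sampled predose through 48 h and quantified by validated LC-MS/MS (LLOQ 10 ng/ml, transition 243.0→127.1 m/z). Cmax was read directly from the observed concentration-time data.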

[10] = AUC (0 to t) in patient with end-stage renal disease at 200 mg, po administered as two single doses within 2 hrs of after completion of dialysis separated by 1 week washout period; type: ADME, organism-based; conditions: human, plasma; in short: as §2
[11] = Cmax in patient with severe renal impairment at 200 mg, po administered as single dose; type: ADME, organism-based; set-up: dose 200 mg, route oral; conditions: human, in vivo; in short: as §6
[12] = Elimination half life in patient with severe renal impairment at 200 mg, po administered as single dose; type: ADME, organism-based; conditions: human, in vivo, read-out: beta t1/2 (converted); in short: as §4
[13] = Elimination half life in patient with end-stage renal disease at 200 mg, po administered as two single doses 2 hrs before dialysis separated by 1 week washout period; type: ADME, organism-based; conditions: human, in vivo, read-out: beta t1/2 (converted); in short: as §4
[14] = Initial decline half life in patient with mild renal impairment at 600 mg, po administered as single dose; type: ADME, organism-based; conditions: human, in vivo, read-out: alphat1/2 (converted); in short: as §4
Homo sapiens = experiment: Dialytic clearance in patient with end-stage renal disease at 200 mg, po administered as single dose 2 hrs before dialysis; type: ADME, organism-based; conditions: in vivo
In short: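 Dose given 2 h before a 3.5–4 h hemodialysis session. Paired pre- and postdialyzer plasma samples were taken at start, mid and end of dialysis. CLHD = [(QA×CA) – (QV×CV)]/CA, where QA and QV are dialyzer inflow and outflow blood rates and CA and CV are the paired concentrations.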

[15] = Elimination half life in patient with end-stage renal disease at 200 mg, po administered as two single doses within 2 hrs of after completion of dialysis separated by 1 week washout period; type: ADME, organism-based; conditions: human, in vivo, read-out: beta t1/2 (converted); in short: as §4
[16] = Initial decline half life in human with normal renal function at 600 mg, po administered as single dose; type: ADME, organism-based; conditions: in vivo, read-out: alphat1/2 (converted); in short: as §4
[17] = Tmax in patient with moderate renal impairment at 400 mg, po administered as single dose; type: ADME, organism-based; conditions: human, in vivo; in short: as §3
[18] = Plasma clearance in patient with end-stage renal disease at 200 mg, po administered as two single doses within 2 hrs of after completion of dialysis separated by 1 week washout period; type: ADME, organism-based; conditions: human; in short: as §5
[19] = AUC (0 to infinity) in patient with end-stage renal disease at 200 mg, po administered as two single doses within 2 hrs of after completion of dialysis separated by 1 week washout period; type: ADME, organism-based; set-up: dose 200 mg, time infinity, route oral; conditions: human, plasma; in short: as §2
[20] = AUC (0 to infinity) in patient with mild renal impairment at 600 mg, po administered as single dose; type: ADME, organism-based; set-up: dose 600 mg, route oral, time infinity; conditions: human, plasma; in short: as §2
[21] = Mean cumulative urine excretion level in human with normal renal function at 600 mg, po administered as single dose; type: ADME, organism-based; conditions: read-out: Activity; in short: as §1
[22] = Tmax in patient with end-stage renal disease at 200 mg, po administered as two single doses 2 hrs before dialysis separated by 1 week washout period; type: ADME, organism-based; conditions: human, in vivo
In short: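 ESRD subjects dosed orally before dialysis, with a 3.5–4 h hemodialysis session starting 2 h post-dose. Blood was drawn predose and at 0.5, 0.75, 1, 2, 3.75–4, 5.5–6, 8, 12, 16, 20, 24, 28, 32, 36 and 48 h. Paired pre/postdialyzer samples were taken at the dialysis time points. Plasma telbivudine by HPLC-MS/MS. Tmax taken directly from the observed data.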

[23] = Tmax in human with normal renal function at 600 mg, po administered as single dose; type: ADME, organism-based; conditions: in vivo; in short: as §3
HepG2 [24] = experiment: Cmax for Telbivudine triphosphate in HepG2 cells after 10 uM Telbivudine treatment; type: ADME, cell-based; conditions: human, hepg2, 10 µM; read-out: Cmax_triphosphate
HepG2 [25] = experiment: Metabolic stability in human HepG2 cells assessed as Telbivudine triphosphate half life; type: ADME, cell-based
[26] = Cmax in patient with mild renal impairment at 600 mg, po administered as single dose; type: ADME, organism-based; set-up: dose 600 mg, route oral; conditions: human, in vivo; in short: as §6
[27] = Renal clearance in patient with severe renal impairment at 200 mg, po administered as single dose; type: ADME, organism-based, Kidney; conditions: human, in vivo, read-out: CL_renal (converted)
In short: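 Single oral dose. Urine was collected at –2–0 h and over 0–4, 4–8, 8–12, 12–24 and 24–48 h; plasma was sampled over 48 h. Both matrices were assayed by HPLC-MS/MS (urine LLOQ 30 ng/ml, plasma LLOQ 10 ng/ml). Renal clearance = cumulative urinary unchanged drug (Au0-t) / AUC0-t, with AUC by the linear trapezoidal rule.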

Cc1cn([C@@H]2C[C@@H](O)[C@H](CO)O2)c(=O)[nH]c1=O [TELBIVUDINE]
dose excreted [1]: 23.6%
AUC(0-t) [2]: 25300 ng·h/mL
Tmax [3]: 3.5 h
half-life [4]: 4.87 h
half-life [5]: 4.5 h
CL renal [6]: 127 mL/min
half-life [7]: 26.7 h
CL/F [8]: 227 mL/min
Cmax [9]: 3400 ng/mL
AUC(0-t) [10]: 41800 ng·h/mL
Cmax [11]: 1600 ng/mL
half-life [12]: 32.9 h
half-life [13]: 35.2 h
half-life [14]: 3.42 h
CL (Homo sapiens): 13.3 L/h
half-life [15]: 37.9 h
half-life [16]: 2.32 h
Tmax [17]: 4 h
CL/F [18]: 60 mL/min
AUC(0-inf) [19]: 67400 ng·h/mL
AUC(0-inf) [20]: 32500 ng·h/mL
dose excreted [21]: 31.5%
Tmax [22]: 8 h
Tmax [23]: 4 h
Cmax (HepG2 [24]): 30 µM
t1/2 (HepG2 [25]): 15 h
Cmax [26]: 3200 ng/mL
CL renal [27]: 11.7 mL/min
